Laboratory results published in ChEMBL document CHEMBL4038281, “Competitive protein tyrosine phosphatase 1B (PTP1B) inhibitors, prenylated caged xanthones from Garcinia hanburyi and their inhibitory mechanism” (Bioorg Med Chem, 2017).

Columns and labels:
[1] = target: T1, Tyrosine-protein phosphatase non-receptor type 1 (Homo sapiens, UniProt P18031); assay: Inhibition of recombinant human PTP1B (1 to 322 residues) expressed in Escherichia coli using pNPP as substrate by Dixon plot analysis
T1 sequence (P18031 whole entry): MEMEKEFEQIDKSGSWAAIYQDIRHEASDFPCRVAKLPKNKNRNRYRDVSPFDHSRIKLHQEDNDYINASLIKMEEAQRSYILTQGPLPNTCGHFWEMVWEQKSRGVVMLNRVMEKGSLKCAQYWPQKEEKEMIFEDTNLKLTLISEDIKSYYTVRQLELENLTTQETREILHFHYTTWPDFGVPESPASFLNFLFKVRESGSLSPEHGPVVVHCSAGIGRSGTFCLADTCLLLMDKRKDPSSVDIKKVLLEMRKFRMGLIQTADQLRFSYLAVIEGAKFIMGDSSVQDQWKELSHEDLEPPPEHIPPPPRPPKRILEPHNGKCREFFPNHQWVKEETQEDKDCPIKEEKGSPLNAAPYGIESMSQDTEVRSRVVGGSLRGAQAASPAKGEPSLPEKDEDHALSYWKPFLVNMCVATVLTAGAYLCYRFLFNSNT
Method in brief: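 Initial velocity with pNPP was recorded over a range of inhibitor concentrations in 25 mM Tris-HCl (pH 7.5) buffer with EDTA, b-mercaptoethanol and DTT at 37 °C, read at 405 nm. Data were fitted by nonlinear regression, and inhibition constants were taken from Dixon plots.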

[2] = target: T1, Tyrosine-protein phosphatase non-receptor type 1; assay: Inhibition of recombinant human PTP1B (1 to 322 residues) expressed in Escherichia coli using pNPP as substrate incubated for 10 mins measured for 30 mins by spectrometric analysis
Method in brief: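 Enzyme (1 mg/mL stock) was mixed with sample in DMSO and 4 mM pNPP stock in 25 mM Tris-HCl pH 7.5, 1 mM EDTA, 2 mM b-mercaptoethanol and 1 mM DTT.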

[3] = target: T1, Tyrosine-protein phosphatase non-receptor type 1; assay: Inhibition of recombinant human PTP1B (1 to 322 residues) expressed in Escherichia coli using pNPP as substrate preincubated for 60 mins followed by substrate addition measured at 30 secs interval for 10 mins by UV-spectrophotmetric method; conditions: read-out: Ki(app)
Method in brief: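 Activity was read continuously by UV spectrophotometry for 10 min, giving progress curves of 20 points at 30 s intervals. Fixed substrate and several inhibitor levels were used, and any lag was excluded. vi, vs and Kobs were obtained by fitting the progress curves.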

SMILES | Ki [1] [nM] | IC50 [2] [nM] | Ki [3] [nM]
CO[C@@H]1C2C(=O)c3c(O)c4c(c(CC=C(C)C)c3O[C@@]23[C@H]2C[C@@H]1C(=O)[C@]3(C/C=C(/C)C(=O)O)OC2(C)C)OC(C)(C)C=C4 (stereo partly specified) | 1750 | 4440 | 
CO[C@@H]1C2C(=O)c3c(O)c4c(c(CC=C(C)C)c3O[C@@]23[C@H]2C[C@@H]1C(=O)[C@]3(C/C=C(/C)C(=O)O)OC2(C)C)O[C@](C)(CCC=C(C)C)C=C4 (stereo partly specified) | 300 | 740 | 
CC(C)=CCC[C@]1(C)C=Cc2c(O)c3c(c(CC=C(C)C)c2O1)O[C@]12C(=C[C@@H]4C[C@H]1C(C)(C)O[C@@]2(C/C=C(/C)C(=O)O)C4=O)C3=O [GAMBOGIC ACID] | 190 | 470 | 499
CC(C)=CCc1c2c(c(O)c3c1O[C@]14C(=C[C@@H]5C[C@H]1C(C)(C)O[C@@]4(CC=C(C)C)C5=O)C3=O)C=CC(C)(C)O2 |  | > 200000 | 
CO[C@@H]1C2C(=O)c3c(O)c(C/C=C(\C)CCC=C(C)C)c(O)c(CC=C(C)C)c3O[C@@]23[C@H]2C[C@@H]1C(=O)[C@]3(C/C=C(/C)C(=O)O)OC2(C)C (stereo partly specified) | 390 | 930 | 

Further lines, with some results ahead:

Ki [1] [nM] | IC50 [2] [nM] | SMILES | Ki [3] [nM]
4380 | 12800 | COC1=C2C(=O)c3c(O)c4c(c(CC=C(C)C)c3O[C@@]23[C@H]2C[C@@H]1C(=O)[C@]3(CC=C(C)C)OC2(C)C)O[C@](C)(CCC=C(C)C)C=C4 | 
1210 | 3470 | CC(C)=CCC/C(C)=C/Cc1c(O)c(CC=C(C)C)c2c(c1O)C(=O)C1=C[C@@H]3C[C@H]4C(C)(C)O[C@@](C/C=C(/C)C(=O)O)(C3=O)[C@@]14O2 [GAMBOGENIC ACID] | 
29300 | 70200 | CC(C)=CCc1c2c(c(O)c3c1O[C@]14C(=C[C@@H]5C[C@H]1C(C)(C)O[C@@]4(/C=C(/C)CO)C5=O)C3=O)C=CC(C)(C)O2 | 
